Each structure is given as a SMILES string. Activity calls are given as the source filed them. No cut-off for these calls is given here.

Data set [1] has as its system Plasma. The experiment in a line: Anticoagulant potency in human plasma assessed as concentration required to double prothrombin time. The format is functional. The gist of the method:
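Compound in DMSO is added to normal human plasma (3% v/v) and preincubated 4 min at 37 °C. Clotting is started with thromboplastin and timed on an automatic coagulometer. Prolongation is measured against a DMSO control. The concentration that doubles clotting time comes from a least-squares regression, as a mean of duplicate measurements.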

Data set [2] has as its target Coagulation factor X (Homo sapiens, UniProt P00742). As to the kind of experiment: Inhibition of human factor 10a.
The test system of data set [3] is Mus musculus. As to the kind of experiment: Ex vivo anticoagulant potency in ICR mouse blood assessed as 1.4 times prolongation of prothrombin time at 100 mg/kg, po after 1 hr relative to control. The format is functional, organism-based. Also noted: dose 100 mg/kg. The gist of the method: (§1)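 Male ICR mice (30–35 g) are fasted >12 h and dosed orally as a suspension in 0.5% methylcellulose; controls get vehicle. At 1 h, blood is drawn from the abdominal aorta under pentobarbital (50 mg/kg ip) into 3.8% citrate (9:1). Plasma is spun at 1000g for 10 min, preincubated 4 min at 37 °C, clotted with thromboplastin and timed. The read-out is the clotting-time ratio versus vehicle controls.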

For data set [4], the system named is Mus musculus. The experiment in a line: Ex vivo anticoagulant potency in ICR mouse blood assessed as 1.1 times prolongation of prothrombin time at 30 mg/kg, po after 1 hr relative to control. Also noted: dose 30 mg/kg. The format is functional, organism-based. Summed up: as §1
In data set [5] the test system is Plasma. As to the kind of experiment: Anticoagulant potency in ICR mouse plasma assessed as concentration required to double prothrombin time. The format is functional.
Data set [6] has as its target CYP3A4 (Homo sapiens, UniProt P08684). The experiment in a line: Inhibition of human CYP3A4 at 10 uM. The format is ADME. The gist of the method:
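CYP3A4 from human B-lymphoblastoid cells expressing the enzyme (10 nM) is incubated with 100 µM testosterone and 10 µM compound for 30 min at 37 °C. 6β-Hydroxytestosterone is measured by HPLC-UV and reported as % inhibition.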

Data set [7] relates to Mus musculus. The experiment in a line: Ex vivo anticoagulant potency in ICR mouse blood assessed as prothrombin time at 30 mg/kg, po after 1 hr relative to control. The format is functional. Summed up: as §1
A short description of data set [8]: Drug concentration in cynomolgus monkey at 0.3 mg/kg, iv after 5 mins. The following applies: in vivo, read-out: Drug uptake. The format is ADME, organism-based, Macaca fascicularis. Also noted: dose 0.3 mg/kg, route intravenous. Summed up: (§2)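 Fasted male cynomolgus monkeys (n = 3) are dosed iv in DMA/PEG400 or orally as a 0.5% methylcellulose suspension. Femoral vein blood is taken up to 24 h (from 5 min iv, from 15 min po). Plasma is deproteinized with acetonitrile, diluted with 0.01 mol/L ammonium formate at pH 3.0, and measured by LC/MS/MS. Values are means ± SD of three.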

Data set [9] is described as follows: AUC in cynomolgus monkey at 0.3 mg/kg, iv. The format is ADME, organism-based, Macaca fascicularis. On the set-up: dose 0.3 mg/kg, route intravenous. The following applies: plasma. The gist of the method: as §2
Data set [10] has as its target Plasminogen (Homo sapiens, UniProt P00747). The experiment in a line: Inhibition of human plasmin after 30 mins. Summed up: (§3)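 Human proteases are incubated with compound for 30 min at 37 °C. Enzyme and substrate pairs are: thrombin 0.080 U/mL with S-2366; trypsin 0.040 µg/mL with S-2222; plasmin 0.040 U/mL with S-2366; kallikrein 0.020 U/mL with S-2302; t-PA 4000 U/mL with S-2288. p-Nitroanilide release is followed continuously for 5 min at 405 nm. Ki comes from Lineweaver–Burk plots at varied substrate levels, as means of three determinations.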

Data set [11] in a line: AUC in cynomolgus monkey at 3 mg/kg, po. The format is ADME, organism-based, Macaca fascicularis. Also noted: dose 3 mg/kg, route oral. As to conditions: plasma. The gist of the method:
as §2

Data set [12] can be described thus: Tmax in cynomolgus monkey at 3 mg/kg, po. The format is ADME, organism-based, Macaca fascicularis. On the set-up: dose 3 mg/kg, route oral. The following applies: in vivo. Summed up:
as §2

The nature of data set [13]: Cmax in cynomolgus monkey at 3 mg/kg, po. The format is ADME, organism-based, Macaca fascicularis. On the set-up: dose 3 mg/kg, route oral. The following applies: in vivo. The gist of the method:
as §2

A short description of data set [14]: Oral bioavailability in cynomolgus monkey at 3 mg/kg. As to conditions: in vivo. The format is ADME, organism-based, Macaca fascicularis. The gist of the method:
as §2

The nature of data set [15]: Total clearance in cynomolgus monkey at 0.3 mg/kg, iv. On the set-up: dose 0.3 mg/kg, route intravenous. As to conditions: in vivo. The format is ADME, organism-based, Macaca fascicularis. Summed up: as §2
A short description of data set [16]: Mean residence time in cynomolgus monkey at 3 mg/kg, po. As to conditions: in vivo. On the set-up: dose 3 mg/kg, route oral. The format is ADME, organism-based, Macaca fascicularis. Summed up:
as §2

Data set [17] can be described thus: Volume of distribution at steady state in cynomolgus monkey at 0.3 mg/kg, iv. The format is ADME, organism-based, Macaca fascicularis. Also noted: dose 0.3 mg/kg, route intravenous. The following applies: in vivo, read-out: Vdss. Summed up:
as §2

Data set [18] deals with Plasma kallikrein (Homo sapiens, UniProt P03952). As to the kind of experiment: Inhibition of human kallikrein after 30 mins. The gist of the method: as §3
Plasma kallikrein, sequence (P03952 20-390 limits assumed): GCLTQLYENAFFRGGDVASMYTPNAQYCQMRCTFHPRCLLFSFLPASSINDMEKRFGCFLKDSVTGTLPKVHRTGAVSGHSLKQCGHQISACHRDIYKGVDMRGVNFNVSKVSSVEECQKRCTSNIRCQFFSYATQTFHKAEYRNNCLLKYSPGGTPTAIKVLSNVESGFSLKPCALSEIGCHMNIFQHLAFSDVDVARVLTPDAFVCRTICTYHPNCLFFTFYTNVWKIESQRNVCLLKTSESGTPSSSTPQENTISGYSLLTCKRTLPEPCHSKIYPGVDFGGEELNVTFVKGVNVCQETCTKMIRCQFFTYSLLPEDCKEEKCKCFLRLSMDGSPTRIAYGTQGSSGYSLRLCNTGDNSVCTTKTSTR
Plasma kallikrein, sequence (P03952 391-638 limits assumed): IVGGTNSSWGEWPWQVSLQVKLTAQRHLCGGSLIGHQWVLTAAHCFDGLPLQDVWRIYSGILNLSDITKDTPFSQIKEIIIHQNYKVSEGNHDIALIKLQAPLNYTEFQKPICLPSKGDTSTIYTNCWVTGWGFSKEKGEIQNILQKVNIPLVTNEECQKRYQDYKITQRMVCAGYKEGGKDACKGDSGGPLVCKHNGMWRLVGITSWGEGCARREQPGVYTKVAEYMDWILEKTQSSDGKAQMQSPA
The target of data set [19] is Tissue-type plasminogen activator (Homo sapiens, UniProt P00750). As to the kind of experiment: Inhibition of human tPA after 30 mins. Summed up: as §3
Tissue-type plasminogen activator, sequence (P00750 whole entry): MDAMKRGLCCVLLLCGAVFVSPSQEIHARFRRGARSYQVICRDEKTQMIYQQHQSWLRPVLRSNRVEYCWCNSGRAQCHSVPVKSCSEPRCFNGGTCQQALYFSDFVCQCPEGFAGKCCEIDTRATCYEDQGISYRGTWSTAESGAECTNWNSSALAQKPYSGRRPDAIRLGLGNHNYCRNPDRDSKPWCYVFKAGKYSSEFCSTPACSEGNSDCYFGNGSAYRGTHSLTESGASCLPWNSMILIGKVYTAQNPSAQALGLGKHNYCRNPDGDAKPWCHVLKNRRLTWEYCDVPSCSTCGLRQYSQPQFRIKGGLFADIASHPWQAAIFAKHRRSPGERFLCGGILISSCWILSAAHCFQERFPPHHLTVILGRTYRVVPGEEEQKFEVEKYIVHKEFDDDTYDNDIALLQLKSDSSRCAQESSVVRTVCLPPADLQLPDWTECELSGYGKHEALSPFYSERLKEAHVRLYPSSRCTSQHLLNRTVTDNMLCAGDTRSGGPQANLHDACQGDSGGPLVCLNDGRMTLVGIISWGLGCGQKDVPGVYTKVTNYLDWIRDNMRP
The nature of data set [20]: Mean residence time in cynomolgus monkey at 0.3 mg/kg, iv. The format is ADME, organism-based, Macaca fascicularis. The following applies: in vivo. On the set-up: dose 0.3 mg/kg, route intravenous. The gist of the method:
as §2

Data set [21] has as its target Prothrombin (Homo sapiens, UniProt P00734). The experiment in a line: Inhibition of human thrombin after 30 mins. Summed up: as §3
Data set [22] concerns the target Trypsin (Homo sapiens, UniProt P07477+P07478+P35030). The experiment in a line: Inhibition of human trypsin after 30 mins. The format is protein assay. Summed up: as §3

Coagulation factor X, sequence (P00742 41-179 limits assumed): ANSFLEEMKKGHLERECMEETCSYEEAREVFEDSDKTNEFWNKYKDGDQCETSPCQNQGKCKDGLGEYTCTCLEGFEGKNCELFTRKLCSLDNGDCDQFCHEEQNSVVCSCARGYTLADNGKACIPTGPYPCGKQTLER
Coagulation factor X, sequence (P00742 235-488 limits assumed): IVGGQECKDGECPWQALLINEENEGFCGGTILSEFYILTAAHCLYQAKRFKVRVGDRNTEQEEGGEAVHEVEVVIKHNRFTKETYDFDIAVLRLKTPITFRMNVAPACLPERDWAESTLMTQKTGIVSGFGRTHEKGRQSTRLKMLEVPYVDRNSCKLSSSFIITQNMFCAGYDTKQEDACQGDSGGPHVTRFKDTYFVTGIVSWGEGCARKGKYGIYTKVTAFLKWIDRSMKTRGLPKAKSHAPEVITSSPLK
CYP3A4, sequence (P08684 whole entry): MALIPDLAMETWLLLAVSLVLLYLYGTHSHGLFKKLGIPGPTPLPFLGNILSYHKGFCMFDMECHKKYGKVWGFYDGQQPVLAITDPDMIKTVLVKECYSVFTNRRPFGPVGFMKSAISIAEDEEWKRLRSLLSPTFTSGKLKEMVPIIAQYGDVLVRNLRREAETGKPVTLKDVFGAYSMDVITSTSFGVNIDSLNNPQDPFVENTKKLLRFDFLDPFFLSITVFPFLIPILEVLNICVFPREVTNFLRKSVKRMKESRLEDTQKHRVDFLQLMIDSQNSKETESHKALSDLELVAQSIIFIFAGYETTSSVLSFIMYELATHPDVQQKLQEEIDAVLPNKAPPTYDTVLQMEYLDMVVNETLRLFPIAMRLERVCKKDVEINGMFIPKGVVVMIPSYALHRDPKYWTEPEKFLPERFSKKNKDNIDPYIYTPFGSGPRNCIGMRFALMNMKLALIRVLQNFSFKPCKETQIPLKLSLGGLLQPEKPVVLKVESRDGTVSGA
Plasminogen, sequence (P00747 97-580 limits assumed): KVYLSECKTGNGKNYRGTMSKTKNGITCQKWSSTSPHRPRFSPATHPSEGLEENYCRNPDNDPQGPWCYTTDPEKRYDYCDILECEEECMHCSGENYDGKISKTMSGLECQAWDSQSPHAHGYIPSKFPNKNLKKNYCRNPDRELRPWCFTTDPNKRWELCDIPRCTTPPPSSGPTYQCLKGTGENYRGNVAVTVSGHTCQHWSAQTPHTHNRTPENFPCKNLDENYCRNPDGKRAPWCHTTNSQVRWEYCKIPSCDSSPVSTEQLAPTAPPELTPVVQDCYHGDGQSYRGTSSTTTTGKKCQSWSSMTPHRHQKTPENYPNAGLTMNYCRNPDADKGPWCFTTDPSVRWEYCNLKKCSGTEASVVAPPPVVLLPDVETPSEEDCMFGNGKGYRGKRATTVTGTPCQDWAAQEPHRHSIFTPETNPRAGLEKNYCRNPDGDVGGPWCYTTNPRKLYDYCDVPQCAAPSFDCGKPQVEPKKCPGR
Plasminogen, sequence (P00747 581-810 limits assumed): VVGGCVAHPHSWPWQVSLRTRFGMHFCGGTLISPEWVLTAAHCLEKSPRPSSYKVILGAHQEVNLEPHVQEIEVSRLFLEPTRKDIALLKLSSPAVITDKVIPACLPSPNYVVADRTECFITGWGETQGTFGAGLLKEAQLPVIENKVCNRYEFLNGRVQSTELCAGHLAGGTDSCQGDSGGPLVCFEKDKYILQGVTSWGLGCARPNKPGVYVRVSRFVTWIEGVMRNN

For orientation: IC50 means the point on the concentration scale where inhibition reaches its midpoint. For `CNC(=O)Cc1cn2c(N3CCN(C(=O)CCS(=O)(=O)c4ccc5cc(Cl)ccc5c4)CC3)cccc2n1`, in [1], the 2PT stood at 2 µM. The same compound yielded an IC50 in data set [2] of 41 nM.
The matching figures for `CC(=O)Nc1cnc2cccc(N3CCN(C(=O)CCS(=O)(=O)c4ccc5cc(Cl)ccc5c4)CC3)n12`: 1.8 µM and 24 nM.
In the case of `CC(=N)N1CC[C@H](Oc2ccc([C@H](Cc3ccc4ccc(C(=N)N)cc4c3)C(=O)O)cc2)C1` [DX-9065A], the result in data set [3] and in data set [4] was Active. For the same compound, the 2PT in data set [1] stood at 0.81 µM.
Regarding `O=C(CCS(=O)(=O)c1ccc2cc(Cl)ccc2c1)N1CCN(c2cccc3ncc([N+](=O)[O-])n23)CC1`, the 2PT in data set [1] is 3.6 µM. Besides, the IC50 in data set [2] stood at 24 nM.
As a reminder, the inhibition is the change of the read-out against control, counted positive when it falls. Turning to `CC(O)Cc1cn2c(N3CCN(C(=O)CCS(=O)(=O)c4ccc5cc(Cl)ccc5c4)CC3)cccc2n1` (stereo not given), the 2PT turned out to be 1.5 µM in [5] and 1.1 µM in data set [1]. The inhibition at 10 µM in data set [6] worked out at 33%. Moreover, the Ratio in [7] is listed as 3.2. In addition, the IC50 in data set [2] amounted to 18 nM.
Turning to `CC(C)(O)c1cn2c(N3CCN(C(=O)CCS(=O)(=O)c4ccc5cc(Cl)ccc5c4)CC3)cccc2n1`, in data set [1], the 2PT was determined as 2.1 µM. In data set [2], this compound registered an IC50 of 18 nM.
`CC(O)c1cn2c(N3CCN(C(=O)CCS(=O)(=O)c4ccc5cc(Cl)ccc5c4)CC3)cccc2n1` (stereo not given): the 2PT in data set [5] was 1.8 µM; in data set [1] it was 1.2 µM. The compound also returned an inhibition at 10 µM in data set [6] of 23%. For the same compound, the Ratio in data set [7] came to 2.5. Besides, the midpoint of inhibition in [2], the IC50, lay at 20 nM.
On to `CCOC(=O)Cc1cn2c(N3CCN(C(=O)CCS(=O)(=O)c4ccc5cc(Cl)ccc5c4)CC3)cccc2n1`, for which the 2PT in data set [1] came to 5.1 µM. Also, half-maximal inhibition in data set [2] (IC50) was put at 93 nM.
The like results for `O=C(CCS(=O)(=O)c1ccc2cc(Cl)ccc2c1)N1CCN(c2cccc3ncc(CO)n23)CC1` were, in that order, 1.7 µM and 29 nM.
Take `CC(C)(O)Cc1cn2c(N3CCN(C(=O)CCS(=O)(=O)c4ccc5cc(Cl)ccc5c4)CC3)cccc2n1`: the 2PT was determined as 1.7 µM in [5] and 0.86 µM in data set [1]. In [6], this compound showed an inhibition at 10 µM of 26%. Moreover, the Ratio in data set [7] is reported as 2.4. The same compound had an IC50 in data set [2] of 22 nM.
Turning to `O=C(CCS(=O)(=O)c1ccc2cc(Cl)ccc2c1)N1CCN(c2ccc3nccn3c2)CC1`, the 2PT in [1] amounted to 2.9 µM. In [2], the IC50 came out at 87 nM.
On to `Nc1cnc2cccc(N3CCN(C(=O)CCS(=O)(=O)c4ccc5cc(Cl)ccc5c4)CC3)n12`, for which the 2PT was 1.5 µM in data set [5] and 0.73 µM in data set [1]. The compound also returned an inhibition at 10 µM in [6] of 52%. The Ratio in data set [7] turned out to be 2.4. Besides, the IC50 in data set [2] was 35 nM.
As for `CN(C)C(=O)Cc1cn2c(N3CCN(C(=O)CCS(=O)(=O)c4ccc5cc(Cl)ccc5c4)CC3)cccc2n1`, the 2PT in [1] worked out at 2.5 µM. This compound gave an IC50 in [2] of 57 nM.
As for `NC(=O)Cc1cn2c(N3CCN(C(=O)CCS(=O)(=O)c4ccc5cc(Cl)ccc5c4)CC3)cccc2n1`, in [1], the 2PT was determined as 2.1 µM. Also, half-maximal inhibition in [2] (IC50) was put at 45 nM.
`CN(C(=O)CCS(=O)(=O)c1ccc2cc(Cl)ccc2c1)C1CCN(c2cccc3nccn23)CC1` came in with an IC50 in data set [2] of 840 nM.
Consider `O=C(CCS(=O)(=O)c1ccc2cc(Cl)ccc2c1)N1CCN(c2cccc3nccn23)CC1`, for which the 2PT in data set [5] came out at 1.7 µM; in [1] it was 1.4 µM. The compound also came in with an inhibition at 10 µM in data set [6] of 45%. The Ratio in [7] stood at 2.5. Half-maximal inhibition in [2] (IC50) required 21 nM.
The term AUC denotes the area under the concentration-time curve, a measure of exposure. What is called Ki is the equilibrium dissociation constant of an inhibitor or competing ligand from its target. A word on the Tmax: it is the time at which the peak concentration occurs. What is called Cmax is the peak of the concentration-time curve. What is called bioavailability is dose-corrected exposure relative to a reference, in per cent. The term clearance denotes the volume of plasma or blood freed of the substance per unit of time. For orientation: MRT means the average time that molecules of a dose stay in the body. For the compound `O=C(CCS(=O)(=O)c1ccc2cc(Cl)ccc2c1)N1CCN(c2cccc3nc(CO)cn23)CC1`, in [8], the concentration at 5 min was determined as 540 ng/mL. Besides, the values for the exposure (AUC) in [9] and in data set [11] were 730 ng·h/mL and 2260 ng·h/mL, respectively. In addition, the Ki in data set [10] is over 60000 nM; in [18], 14000 nM; in [19], over 60000 nM; in data set [2], 8 nM; in data set [21], 960 nM; in [22], over 60000 nM. Moreover, the Tmax in data set [12] was found to be 1.33 h. The 2PT in data set [5] and in data set [1] was 1.4 µM in each case. Moreover, testing at 10 µM in data set [6] gave an inhibition of 15%. Also, the highest level in data set [13] (Cmax) was 500 ng/mL. The bioavailability in data set [14] stood at 30.5%. Further, the Ratio in data set [7] is on record as 1.3. Further, the clearance in data set [15] is 7.33 mL/min/kg. Besides, the MRT turned out to be 3.6 h in data set [16] and 1.97 h in data set [20]. For the same compound, the Vd in [17] amounted to 0.81 L/kg. In data set [2], this compound came in with an IC50 of 9 nM.
For `O=C(CCS(=O)(=O)c1ccc2cc(Cl)ccc2c1)N1CCN(c2ccn3ccnc3c2)CC1`, the 2PT in data set [1] was 2.2 µM. The compound further yielded an IC50 in [2] of 78 nM.
Consider `Cc1cn2c(N3CCN(C(=O)CCS(=O)(=O)c4ccc5cc(Cl)ccc5c4)CC3)cccc2n1`, for which the 2PT in data set [5] stood at 1.3 µM; in [1] it was 0.96 µM. Also, the inhibition at 10 µM in [6] came to 58%. In addition, in [7], the Ratio was determined as 2.9. In data set [2], this compound showed an IC50 of 12 nM.

For the origin of these results see ChEMBL document CHEMBL1143896, “Discovery of piperazinylimidazo[1,2-a]pyridines as novel S4 binding elements for orally active factor Xa inhibitors” (Bioorg Med Chem, 2008).
